Measured values: ChEMBL document CHEMBL5724801, “EUbOPEN Chemogenomics Library - Multiplex” (2024)
Where “and” joins values, the source holds several entries; their conditions need not be identical. Identical values can stand only once.

Test system: Fibroblast
Assay: Multiplex assay against human fibroblast
Format: toxicity, cell-based
Procedure, shortened: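 Cells stained live at seeding with Hoechst33342, BioTracker Green Microtubule Cytoskeleton Dye, MitoTracker Red and Annexin V Alexa Fluor 680 were imaged on a CQ1 microscope at 37°C and 5% CO2 after compound addition. Their classification by CellPathfinder machine-learning gating ran from Hoechst high-intensity objects versus normal cells, to healthy, pyknosed or fragmented nuclei among normal cells, to mitotic or apoptotic among pyknosed cells. Tubulin, mitochondrial-mass and membrane-permeability phenotypes are per cents of healthy-nucleus cells.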

[1] = 12 h, 1 µM, compound concentration 1 uM
[2] = 12 h, 10 µM, compound concentration 10 uM
[3] = 24 h, 1 µM, compound concentration 1 uM
[4] = 24 h, 10 µM, compound concentration 10 uM
[5] = 48 h, 1 µM, compound concentration 1 uM
[6] = 48 h, 10 µM, compound concentration 10 uM

## c1ccc2nc(N3CCNCC3)ccc2c1 [QUIPAZINE]
[1]
  Population Apoptotic (%): 13.95% and 10%
  Population Fragmented Nuclei (%): 15.05% and 6.28%
  Population Healthy Nuclei (%): 64.08% and 79.23%
  Population Hoechst High Intensity Objects (%): 0%
  Population Membrane Permeable-Phenotype (%): 2.27% and 0.61%
  Population Mitochondria Different-Phenotype (%): 9.09% and 6.71%
  Population Mitotic Cells (%): 86.05% and 90%
  Population Normal (%): 100%
  Population Pyknosed Nuclei (%): 20.87% and 14.49%
  Population Tubulin-Different-Phenotype (%): 9.09% and 19.51%
  Total Cell Count: 206 and 207
[2]
  Population Fragmented Nuclei (%): 10.34% and 8.29%
  Population Healthy Nuclei (%): 70.94% and 74.63%
  Population Hoechst High Intensity Objects (%): 0%
  Population Membrane Permeable-Phenotype (%): 3.47% and 5.23%
  Population Mitotic Cells (%): 94.74% and 74.29%
  Population Normal (%): 100%
  Population Pyknosed Nuclei (%): 18.72% and 17.07%
  Population Tubulin-Different-Phenotype (%): 13.19% and 23.53%
  Total Cell Count: 203 and 205
[3]
  Population Apoptotic (%): 15.79% and 12%
  Population Fragmented Nuclei (%): 7.37% and 6.28%
  Population Healthy Nuclei (%): 75.12% and 82.51%
  Population Hoechst High Intensity Objects (%): 0%
  Population Membrane Permeable-Phenotype (%): 4.91% and 2.72%
  Population Mitochondria Different-Phenotype (%): 6.75% and 7.61%
  Population Mitotic Cells (%): 84.21% and 88%
  Population Normal (%): 100%
  Population Pyknosed Nuclei (%): 17.51% and 11.21%
  Population Tubulin-Different-Phenotype (%): 11.04% and 17.93%
  Total Cell Count: 217 and 223
[4]
  Population Apoptotic (%): 17.65% and 35.71%
  Population Fragmented Nuclei (%): 10.5% and 7.62%
  Population Healthy Nuclei (%): 73.97% and 79.82%
  Population Hoechst High Intensity Objects (%): 0%
  Population Membrane Permeable-Phenotype (%): 3.7% and 3.37%
  Population Mitochondria Different-Phenotype (%): 3.09% and 6.74%
  Population Mitotic Cells (%): 82.35% and 64.29%
  Population Normal (%): 100%
  Population Pyknosed Nuclei (%): 15.53% and 12.56%
  Population Tubulin-Different-Phenotype (%): 16.05% and 25.84%
  Total Cell Count: 219 and 223
[5]
  Population Apoptotic (%): 57.14% and 58.33%
  Population Fragmented Nuclei (%): 12.6% and 5.91%
  Population Healthy Nuclei (%): 82.06% and 88.64%
  Population Hoechst High Intensity Objects (%): 0%
  Population Membrane Permeable-Phenotype (%): 2.33% and 4.1%
  Population Mitotic Cells (%): 42.86% and 41.67%
  Population Normal (%): 100%
  Population Pyknosed Nuclei (%): 5.34% and 5.45%
  Population Tubulin-Different-Phenotype (%): 4.19% and 11.79%
  Total Cell Count: 262 and 220
[6]
  Population Apoptotic (%): 35.71% and 45%
  Population Fragmented Nuclei (%): 10.74% and 6.5%
  Population Healthy Nuclei (%): 84.07% and 85.37%
  Population Hoechst High Intensity Objects (%): 0%
  Population Membrane Permeable-Phenotype (%): 1.32% and 4.76%
  Population Mitochondria Different-Phenotype (%): 6.61% and 0.48%
  Population Mitotic Cells (%): 64.29% and 55%
  Population Normal (%): 100%
  Population Pyknosed Nuclei (%): 5.19% and 8.13%
  Total Cell Count: 270 and 246

## CC(C)(C)c1ccc(S(=O)(=O)Nc2ccc(Cl)cc2C(=O)c2cc[n+]([O-])cc2)cc1 [VERCIRNON]
[1]
  Population Apoptotic (%): 63% and 50%
  Population Fragmented Nuclei (%): 19% and 27%
  Population Healthy Nuclei (%): 65% and 46%
  Population Hoechst High Intensity Objects (%): 2% and 7%
  Population Membrane Permeable-Phenotype (%): 1% and 6%
  Population Mitochondria Different-Phenotype (%): 3% and 1%
  Population Mitotic Cells (%): 36% and 50%
  Population Normal (%): 97% and 92%
  Population Pyknosed Nuclei (%): 15% and 25%
  Population Tubulin-Different-Phenotype (%): 20% and 41%
  Total Cell Count: 148 and 152
[2]
  Population Apoptotic (%): 59% and 48%
  Population Fragmented Nuclei (%): 14% and 30%
  Population Healthy Nuclei (%): 64% and 44%
  Population Hoechst High Intensity Objects (%): 3% and 5%
  Population Membrane Permeable-Phenotype (%): 3% and 8%
  Population Mitochondria Different-Phenotype (%): 1% and 10%
  Population Mitotic Cells (%): 40% and 51%
  Population Normal (%): 96% and 94%
  Population Pyknosed Nuclei (%): 21% and 25%
  Population Tubulin-Different-Phenotype (%): 46% and 66%
  Total Cell Count: 107 and 114
[3]
  Population Apoptotic (%): 55% and 54%
  Population Fragmented Nuclei (%): 23% and 25%
  Population Healthy Nuclei (%): 62% and 57%
  Population Hoechst High Intensity Objects (%): 0% and 7%
  Population Membrane Permeable-Phenotype (%): 4% and 7%
  Population Mitochondria Different-Phenotype (%): 1%
  Population Mitotic Cells (%): 45%
  Population Normal (%): 99% and 92%
  Population Pyknosed Nuclei (%): 14% and 16%
  Population Tubulin-Different-Phenotype (%): 27% and 40%
  Total Cell Count: 141 and 142
[4]
  Population Apoptotic (%): 66% and 41%
  Population Fragmented Nuclei (%): 16% and 32%
  Population Healthy Nuclei (%): 66% and 42%
  Population Hoechst High Intensity Objects (%): 1% and 0%
  Population Mitochondria Different-Phenotype (%): 2% and 9%
  Population Mitotic Cells (%): 33% and 58%
  Population Normal (%): 98% and 99%
  Population Pyknosed Nuclei (%): 16% and 24%
  Population Tubulin-Different-Phenotype (%): 40% and 82%
  Total Cell Count: 114 and 120
[5]
  Population Apoptotic (%): 61% and 62%
  Population Fragmented Nuclei (%): 29% and 32%
  Population Healthy Nuclei (%): 58% and 55%
  Population Hoechst High Intensity Objects (%): 1% and 6%
  Population Membrane Permeable-Phenotype (%): 1% and 6%
  Population Mitochondria Different-Phenotype (%): 1% and 9%
  Population Mitotic Cells (%): 38% and 37%
  Population Normal (%): 98% and 93%
  Population Pyknosed Nuclei (%): 12% and 11%
  Population Tubulin-Different-Phenotype (%): 25% and 37%
  Total Cell Count: 151 and 145
[6]
  Population Apoptotic (%): 62% and 46%
  Population Fragmented Nuclei (%): 22% and 42%
  Population Healthy Nuclei (%): 64% and 46%
  Population Hoechst High Intensity Objects (%): 2% and 4%
  Population Mitochondria Different-Phenotype (%): 0% and 12%
  Population Mitotic Cells (%): 37% and 53%
  Population Normal (%): 97% and 95%
  Population Pyknosed Nuclei (%): 13% and 11%
  Population Tubulin-Different-Phenotype (%): 38% and 72%
  Total Cell Count: 120 and 122

## COC[C@@H](c1ccc(C(F)(F)F)cc1)N1CCN(C2(C)CCN(C(=O)c3c(C)ncnc3C)CC2)C[C@@H]1C.O=C(O)/C=C\C(=O)O [VICRIVIROC MALEATE]
[1]
  Population Apoptotic (%): 36%
  Population Fragmented Nuclei (%): 23%
  Population Healthy Nuclei (%): 53% and 51%
  Population Hoechst High Intensity Objects (%): 4%
  Population Membrane Permeable-Phenotype (%): 2% and 5%
  Population Mitochondria Different-Phenotype (%): 11% and 13%
  Population Mitotic Cells (%): 63%
  Population Normal (%): 95%
  Population Pyknosed Nuclei (%): 22% and 25%
  Population Tubulin-Different-Phenotype (%): 16% and 41%
  Total Cell Count: 138 and 190
[2]
  Population Apoptotic (%): 58% and 33%
  Population Fragmented Nuclei (%): 26% and 48%
  Population Healthy Nuclei (%): 59% and 33%
  Population Hoechst High Intensity Objects (%): 17% and 20%
  Population Membrane Permeable-Phenotype (%): 2% and 12%
  Population Mitochondria Different-Phenotype (%): 4%
  Population Mitotic Cells (%): 41% and 66%
  Population Normal (%): 82% and 79%
  Population Pyknosed Nuclei (%): 14% and 18%
  Population Tubulin-Different-Phenotype (%): 45% and 67%
  Total Cell Count: 208 and 186
[3]
  Population Apoptotic (%): 66% and 30%
  Population Fragmented Nuclei (%): 21% and 28%
  Population Healthy Nuclei (%): 57% and 50%
  Population Hoechst High Intensity Objects (%): 3%
  Population Membrane Permeable-Phenotype (%): 1% and 8%
  Population Mitochondria Different-Phenotype (%): 7% and 20%
  Population Mitotic Cells (%): 33% and 69%
  Population Normal (%): 96%
  Population Pyknosed Nuclei (%): 20% and 21%
  Population Tubulin-Different-Phenotype (%): 18% and 41%
  Total Cell Count: 138 and 204
[4]
  Population Apoptotic (%): 73% and 42%
  Population Fragmented Nuclei (%): 23% and 46%
  Population Healthy Nuclei (%): 64% and 39%
  Population Hoechst High Intensity Objects (%): 12% and 21%
  Population Membrane Permeable-Phenotype (%): 0% and 8%
  Population Mitochondria Different-Phenotype (%): 5% and 12%
  Population Mitotic Cells (%): 26% and 57%
  Population Normal (%): 87% and 78%
  Population Pyknosed Nuclei (%): 11% and 14%
  Population Tubulin-Different-Phenotype (%): 42% and 60%
  Total Cell Count: 196 and 183
[5]
  Population Apoptotic (%): 59% and 53%
  Population Fragmented Nuclei (%): 21% and 33%
  Population Healthy Nuclei (%): 56% and 50%
  Population Hoechst High Intensity Objects (%): 3% and 5%
  Population Membrane Permeable-Phenotype (%): 0% and 9%
  Population Mitochondria Different-Phenotype (%): 7% and 19%
  Population Mitotic Cells (%): 40% and 46%
  Population Normal (%): 96% and 95%
  Population Pyknosed Nuclei (%): 21% and 15%
  Population Tubulin-Different-Phenotype (%): 34% and 58%
  Total Cell Count: 127 and 180
[6]
  Population Apoptotic (%): 73% and 53%
  Population Fragmented Nuclei (%): 23% and 54%
  Population Healthy Nuclei (%): 65% and 35%
  Population Hoechst High Intensity Objects (%): 14% and 20%
  Population Membrane Permeable-Phenotype (%): 0% and 9%
  Population Mitochondria Different-Phenotype (%): 5% and 10%
  Population Mitotic Cells (%): 26% and 46%
  Population Normal (%): 85% and 79%
  Population Pyknosed Nuclei (%): 10% and 9%
  Population Tubulin-Different-Phenotype (%): 48% and 61%
  Total Cell Count: 206 and 193
